In one data set the test system is MDCK. The data set is described as follows: Cytotoxicity against MDCK cells assessed as reduction in cell viability measured after 48 hrs by CellTiter Glo assay. To be noted: dog. It counts as cell-based, Canis lupus familiaris. The gist of the method:
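MDCK cells were incubated with compound under the conditions of the 48 h replication assay. Cytotoxicity was read with the CellTiter-Glo ATP viability assay. Follow-up viability testing used 5, 10, 50 and 100 μM.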

Data set [1] has as its system Influenza A virus. Briefly: Antiviral activity against Influenza A virus A/PR/8/34 (H1N1) infected in MDCK cells assessed as fold reduction in virus titer at 10 uM measured after 48 hrs by hemagglutination assay relative to control. It counts as functional, A/Puerto Rico/8/1934(H1N1). An outline of the steps:
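MDCK cells were infected with A/PR/8/34 (H1N1) at MOI 0.1 and incubated with compound for 48 h. Supernatant virus was then quantified by hemagglutination assay and standard TCID50 analysis. The single-concentration screen used 10 μM and reports fold reduction in titer. Dose-response runs used triplicate cultures, with percent titer decrease back-calculated from TCID50.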

The target of data set [2] is Non-structural protein 1 (Influenza A virus (strain A/Puerto Rico/8/1934 H1N1)) (UniProt P03496). Briefly: Inhibition of NS1 in Influenza A virus A/PR/8/34 (H1N1) infected in MDCK cells assessed as restoration of protein-induced reduction in IFN-beta mRNA expression at 20 uM measured after 6 hrs by RT-PCR analysis. The class given is cell-based. The following applies: Influenza A virus (A/Puerto Rico/8/1934(H1N1)). An outline of the steps: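 MDCK cells infected with A/PR/8/34 at MOI 2 and incubated 6 h with compound at 20 μM. Cells harvested; IFN-β and β-actin mRNA detected by RT-PCR. Poly(I:C) lane serves as positive control for IFN-β induction.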
Chain of Non-structural protein 1 (Influenza A virus (strain A/Puerto Rico/8/1934 H1N1)) (P03496 whole entry): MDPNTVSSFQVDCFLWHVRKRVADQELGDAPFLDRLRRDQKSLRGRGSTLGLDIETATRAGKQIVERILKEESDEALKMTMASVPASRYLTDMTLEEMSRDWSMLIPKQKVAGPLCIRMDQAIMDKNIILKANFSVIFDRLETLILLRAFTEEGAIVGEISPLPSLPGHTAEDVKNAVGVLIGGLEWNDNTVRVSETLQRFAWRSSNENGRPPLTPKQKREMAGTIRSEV

A further data set has as its system Influenza A virus H3N2. Briefly: Antiviral activity against Influenza A virus (A/Brisbane/10/2007(H3N2)) infected in MDCK cells assessed as reduction in virus-induced cytopathic effect measured on day 5 by Celltiter-Glo luminescence assay. The class given is functional, organism-based. The following applies: 120 h. The gist of the method: (§1)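 MDCK cells were infected with seasonal influenza A strains through NIAID resources and scored for protection from virus-induced cell death. Compounds were tested at four concentrations (0.8, 4, 20, 100 μM). EC50/EC90 (reduction of viral cell death) and CC50 (reduction of cell viability) were derived in μM, and SI50 = CC50/EC50.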

Data set [3] relates to Influenza A virus. Briefly: Antiviral activity against Influenza A virus (A/California/7/2009(H1N1)) infected in MDCK cells assessed as reduction in virus-induced cytopathic effect measured on day 5 by Celltiter-Glo luminescence assay. The class given is functional, organism-based. The following applies: 120 h. An outline of the steps:
as §1

Data set [4] in a line: Cytotoxicity against MDCK cells assessed as reduction in cell viability measured on day 5 by Celltiter-Glo luminescence assay. To be noted: dog, MDCK cells. The class given is cell-based, Canis lupus familiaris. An outline of the steps:
as §1

Another data set concerns Influenza B virus. The data set is described as follows: Antiviral activity against Influenza B virus (B/Brisbane/60/2008) infected in MDCK cells assessed as reduction in virus-induced cytopathic effect measured on day 5 by Celltiter-Glo luminescence assay. The class given is functional, organism-based.

The structures appear in SMILES notation. Activity calls are given as the source filed them. No cut-off for these calls is given here.

With `COc1ccc(-c2c(C#N)c(N)nc3c2c(C)nn3-c2ccc(C)cc2)cc1OC`, in the data set with MDCK, the Activity result was “Non-Toxic”. For the same compound, in the data set on Influenza A virus [1], the “fold change (FC)” value is 0.

In the case of `COc1cc(-c2c3c(C)nn(-c4ccccc4)c3nc3[nH]c(=O)[nH]c(=O)c23)cc(OC)c1O`, the Activity entry with MDCK is listed as “Non-Toxic”. The “fold change (FC)” value in the data set on Influenza A virus [1] is 4.

As to `COc1ccc(-n2nc(C)c3c(-c4ccc(O)c(OC)c4)ccnc32)cc1`, the Activity result in the data set with MDCK was “Non-Toxic”. In the data set on Influenza A virus [1], the “fold change (FC)” value turned out to be 32.

`COc1ccc(-c2ccnc3c2c(C)nn3-c2ccc(F)cc2)cc1OC`: the Activity entry in the data set with MDCK is “Non-Toxic”. For the same compound, in the data set with Influenza A virus [1], the “fold change (FC)” value came to 2.

Take `COc1cc(-c2c(C#N)c(N)nc3c2c(C)nn3-c2ccc(C)c(C)c2)cc(OC)c1OC`: the Activity result in the data set on MDCK is on record as “Non-Toxic”. Moreover, the “fold change (FC)” value in the data set on Influenza A virus [1] came out at 0.

Turning to `COc1cc(-c2c3c(C)nn(-c4ccccc4)c3nc3[nH]c(=O)[nH]c(=O)c23)ccc1O`, the Activity entry with MDCK was “Non-Toxic”. For the same compound, the “fold change (FC)” value in the data set on Influenza A virus [1] was 2.

On to `COc1cc(-c2c(C#N)c(N)nc3c2c(C)nn3-c2ccccc2)cc(OC)c1OC`, for which the Activity result in the data set with MDCK is “Non-Toxic”. Moreover, in the data set on Influenza A virus [1], the “fold change (FC)” value was 16.

With `COc1cc(-c2c(C#N)c(N)nc3c2c(C)nn3-c2ccccc2)ccc1O`, the Activity entry in the data set with MDCK is on record as “Non-Toxic”. Further, the “fold change (FC)” value with Influenza A virus [1] stood at 32.

Regarding `COc1cccc(-n2nc(C)c3c(-c4ccc(O)c(OC)c4)ccnc32)c1`, the Activity entry in the data set on MDCK was “Non-Toxic”. Further, the “fold change (FC)” value with Influenza A virus [1] is 0.

With `COc1cc(-c2c(C#N)c(N)nc3c2c(C)nn3-c2ccc(Cl)cc2)cc(OC)c1OC`, the Activity entry in the data set with MDCK is listed as “Non-Toxic”. Moreover, the “fold change (FC)” value in the data set on Influenza A virus [1] was 0.

For `Cc1nn(-c2ccc(F)cc2)c2nc(N)c(C#N)c(-c3ccc(O)c(O)c3)c12`, in the data set with MDCK, the Activity entry was “Non-Toxic”. In addition, in the data set on Influenza A virus [1], the “fold change (FC)” value was determined as 16.

As to `COc1ccc(-c2c(C#N)c(N)nc3c2c(C)nn3-c2ccc(Cl)cc2)cc1OC`, the Activity entry in the data set on MDCK is given as “Non-Toxic”. Also, in the data set with Influenza A virus [1], the “fold change (FC)” value stood at 0.

On to `COc1cccc(-c2ccnc3c2c(C)nn3-c2ccc(F)cc2)c1`, for which the Activity result in the data set with MDCK was “Toxic”. In addition, the “fold change (FC)” value in the data set on Influenza A virus [1] is given as 4.

For `COc1cc(-c2c(C#N)c(O)nc3c2c(C)nn3-c2ccccc2)ccc1O`, the Activity result in the data set with MDCK is recorded as “Non-Toxic”. Moreover, the “fold change (FC)” value in the data set on Influenza A virus [1] was determined as 16.

On to `COc1ccc(-c2c3c(C)nn(-c4ccccc4)c3nc3[nH]c(=O)[nH]c(=O)c23)cc1OC`, for which, in the data set on MDCK, the Activity result was “Non-Toxic”. For the same compound, the “fold change (FC)” value in the data set on Influenza A virus [1] came to 4.

With `COc1ccc(-c2c(C#N)c(N)nc3c2c(C)nn3-c2ccccc2)cc1OC`, in the data set with MDCK, the Activity entry is on record as “Non-Toxic”. Also, in the data set on Influenza A virus [1], the “fold change (FC)” value stood at 2.

Regarding `COc1ccc(-c2c3c(C)nn(-c4ccccc4)c3nc3[nH]c(=O)[nH]c(=O)c23)cc1O`, the Activity entry with MDCK is given as “Non-Toxic”. In the data set with Influenza A virus [1], the “fold change (FC)” value is recorded as 2.

For the compound `COc1ccc(-c2c(C#N)c(O)nc3c2c(C)nn3-c2ccc(F)cc2)cc1OC`, the Activity result in the data set with MDCK is recorded as “Non-Toxic”. For the same compound, the “fold change (FC)” value in the data set with Influenza A virus [1] is 0.

`O=C(NCCCc1ccccc1)c1ccccc1O`: the inhibition entry in data set [2] was “Active”.

Turning to `COc1cc(-c2c(C#N)c(N)nc3c2c(C)nn3-c2ccc(Cl)cc2)ccc1O`, in the data set with MDCK, the Activity result is “Non-Toxic”. Further, in the data set with Influenza A virus [1], the “fold change (FC)” value was found to be 32.

In the case of `COc1cc(-c2c(C(=O)O)cnc3c2c(C)nn3-c2ccc(F)cc2)ccc1O`, the Activity entry in the data set with MDCK is listed as “Non-Toxic”. For the same compound, the “fold change (FC)” value with Influenza A virus [1] is 4.

On to `COc1cc(-c2c(C#N)c(N)nc3c2c(C)nn3-c2ccc(C)cc2)ccc1O`, for which the Activity result in the data set on MDCK is given as “Non-Toxic”. For the same compound, the “fold change (FC)” value in the data set on Influenza A virus [1] stood at 4.

Consider `COc1cc(-c2ccnc3c2c(C)nn3-c2cccc(F)c2)ccc1O`, for which the Activity entry with MDCK was “Non-Toxic”. Further, the “fold change (FC)” value in the data set with Influenza A virus [1] worked out at 0.

With `COc1cc(-c2ccnc3c2c(C)nn3-c2ccc(F)cc2)ccc1O`, the Activity entry with MDCK is listed as “Non-Toxic”. In addition, in the data set with Influenza A virus [1], the “fold change (FC)” value is on record as 2.

`Cc1nn(-c2ccccc2)c2nc3[nH]c(=O)[nH]c(=O)c3c(-c3ccc4c(c3)OCO4)c12`: the Activity result in the data set on MDCK is recorded as “Non-Toxic”. Besides, the “fold change (FC)” value in the data set on Influenza A virus [1] amounted to 4.

As for `Cc1nn(-c2ccccc2)c2nc(N)c(C#N)c(-c3ccc(O)c(O)c3)c12`, in the data set with MDCK, the Activity result is “Non-Toxic”. Besides, the “fold change (FC)” value in the data set on Influenza A virus [1] came to 32.

With `NC(=O)c1ncn([C@@H]2O[C@H](CO)[C@@H](O)[C@H]2O)n1` [RIBAVIRIN], the EC50 was determined as 28.8 µM in the data set on Influenza A virus H3N2 and 2.2 µM in the data set with Influenza A virus [3]. Besides, the 90% effect concentration (EC90) came to 34.9 µM with Influenza A virus H3N2 and 3.5 µM in the data set on Influenza A virus [3].

`COc1cc(-c2ccnc3c2c(C)nn3-c2ccccc2)ccc1O`: the Activity entry in the data set on MDCK is listed as “Non-Toxic”. Moreover, the “fold change (FC)” value with Influenza A virus [1] came out at 2.

On to `Cc1ccc(-n2nc(C)c3c(-c4ccc(O)c(O)c4)c(C#N)c(N)nc32)cc1`, for which the Activity result in the data set with MDCK is listed as “Non-Toxic”. For the same compound, the “fold change (FC)” value in the data set with Influenza A virus [1] was 64.

`COc1ccc(-c2c(C#N)c(N)nc3c2c(C)nn3-c2ccc(F)cc2)cc1OC`: the Activity result in the data set with MDCK was “Non-Toxic”. In addition, in the data set on Influenza A virus [1], the “fold change (FC)” value is given as 2.

As to `COc1cc(-c2c(C#N)c(N)nc3c2c(C)nn3-c2ccc(C)cc2)cc(OC)c1OC`, the Activity entry in the data set on MDCK is “Non-Toxic”. In the data set on Influenza A virus [1], the “fold change (FC)” value worked out at 32.

For `COc1cc(-c2c(C#N)c(N)nc3c2c(C)nn3-c2ccc(C)c(C)c2)ccc1O`, the Activity result in the data set with MDCK is “Non-Toxic”. Further, the “fold change (FC)” value in the data set on Influenza A virus [1] amounted to 4.

Regarding `COc1cc(-c2c(C#N)c(O)nc3c2c(C)nn3-c2ccccc2)cc(OC)c1OC`, the Activity result in the data set with MDCK was “Non-Toxic”. Moreover, in the data set with Influenza A virus [1], the “fold change (FC)” value was determined as 16.

For `COc1cc(-c2c(C#N)c(N)nc3c2c(C)nn3-c2ccc(F)cc2)cc(OC)c1OC`, in the data set with MDCK, the Activity entry is “Non-Toxic”. In data set [4], the CC50 at 5 day is 0.87 to 6 µM. The result with Influenza B virus was inactive. In the data set on Influenza A virus H3N2, the EC50 is above 50 µM and the 90% effect concentration (EC90) was above 50 µM. Besides, in the data set with Influenza A virus [1], the “fold change (FC)” value is given as 0. In the data set with Influenza A virus [3], the EC50 was 18.3 µM and the 90% effect concentration (EC90) was found to be 42.4 µM.

Take `CCOC(=O)c1cnc2c(c(C)nn2-c2ccc(F)cc2)c1-c1ccc(O)c(OC)c1`: the Activity entry with MDCK is “Non-Toxic”. The “fold change (FC)” value in the data set on Influenza A virus [1] amounted to 16.

With `COc1ccc(-c2c(C#N)c(O)nc3c2c(C)nn3-c2ccccc2)cc1OC`, the Activity entry in the data set with MDCK is “Non-Toxic”. Further, in the data set with Influenza A virus [1], the “fold change (FC)” value is given as 2.

(Values after ChEMBL document CHEMBL4316619 (Bioorg Med Chem Lett, 2019).)
